Several values for one entry are separate records, joined by “and”; a condition that tells them apart may be missing. Equal values may be shown once.
What was measured:
Type in all cases: functional
[1] = test system: Mus musculus; assay: Systemic Antiinflammatory activity was measured in the TPA induced mouse ear edema assay at 300 ugm/mouse.
Procedure, shortened: (§1)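 Systemic absorption was assessed by the contralateral ear assay. Ear edema was induced with TPA (8.8 nmol/mouse) and scored on the ear opposite the one receiving the topical corticoid.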

[2] = test system: Mus musculus; assay: Topical Antiinflammatory activity was measured in the TPA induced mouse ear edema assay at 300 ugm/mouse.
Procedure, shortened: (§2)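 Mouse ear edema induced by topical TPA at 8.8 nmol/mouse, with the test steroid applied topically to the ear.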

[3] = organism: Mus musculus; assay: Percentage systemic effect to assess the degree of absorption was measured at 50 ug/mouse
Procedure, shortened: (§3)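 Systemic effect was measured after repeated topical high-dose applications to the mouse ear. Thymic involution was read as loss of thymus weight (n = 6). Adrenal suppression was read as inhibition of the stress-induced rise in plasma cortisol (n = 6).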

[4] = test system: Mus musculus; assay: Systemic Antiinflammatory activity was measured in the TPA induced mouse ear edema assay at 100 ug/mouse.; procedure, shortened: as §1
[5] = organism: Mus musculus; assay: Skin thickness of mouse was measured at 300 ugm/mouse.
[6] = test system: Mus musculus; assay: Topical Antiinflammatory activity was measured in the TPA induced mouse ear edema assay at 50 ug/mouse.; procedure, shortened: as §2
[7] = test system: Mus musculus; assay: Systemic Antiinflammatory activity was measured in the TPA induced mouse ear edema assay at 50 ug/mouse; procedure, shortened: as §1
[8] = test system: Mus musculus; assay: Topical Antiinflammatory activity was measured in the TPA induced mouse ear edema assay at 100 ug/mouse.; procedure, shortened: as §2
[9] = test system: Mus musculus; assay: Topical Antiinflammatory activity was measured in the TPA induced mouse ear edema assay at 200 ug/mouse.; procedure, shortened: as §2
[10] = organism: Mus musculus; assay: Percentage systemic effect to assess the degree of absorption was measured at 100 ug/mouse.; procedure, shortened: as §3
[11] = test system: Mus musculus; assay: ED100 of was measured in the TPA induced mouse ear edema assay.; procedure, shortened: as §2
[12] = organism: Mus musculus; assay: Percentage systemic effect to assess the degree of absorption was measured at 200 ug/mouse.; procedure, shortened: as §3
[13] = organism: Mus musculus; assay: Atrophogenicity potency was observed in mouse at given dose at 300 ugm/mouse.
[14] = test system: Mus musculus; assay: Systemic Antiinflammatory activity was measured in the TPA induced mouse ear edema assay at 200 ug/mouse.; procedure, shortened: as §1
[15] = organism: Mus musculus; assay: Atrophogenicity potency was observed in mouse at 200 ug/mouse.
[16] = test system: Mus musculus; assay: Topical Antiinflammatory activity was measured in the TPA induced mouse ear edema assay at 40 ugm/mouse.; procedure, shortened: as §2
[17] = organism: Mus musculus; assay: Skin thickness of mouse was measured at 200 ug/mouse
[18] = organism: Mus musculus; assay: Percentage systemic effect to assess the degree of absorption was measured at 10 ug/mouse.; procedure, shortened: as §3
[19] = test system: Mus musculus; assay: Topical Antiinflammatory activity was measured in the TPA induced mouse ear edema assay at 10 ug/mouse.; procedure, shortened: as §2
[20] = test system: Mus musculus; assay: Systemic Antiinflammatory activity was measured in the TPA induced mouse ear edema assay at 40 ugm/mouse.; procedure, shortened: as §1
[21] = test system: Mus musculus; assay: Systemic Antiinflammatory activity was measured in the TPA induced mouse ear edema assay at 10 ug/mouse.; procedure, shortened: as §1
[22] = organism: Mus musculus; assay: Percentage systemic effect to assess the degree of absorption was measured 40 ugm/mouse.; procedure, shortened: as §3
[23] = organism: Mus musculus; assay: Percentage systemic effect to assess the degree of absorption was measured at 50 ug/mouse.; procedure, shortened: as §3
[24] = test system: Mus musculus; assay: Systemic Antiinflammatory activity was measured in the TPA induced mouse ear edema assay at 50 ug/mouse.; procedure, shortened: as §1
[25] = organism: Mus musculus; assay: Percentage systemic effect to assess the degree of absorption was measured at 300 ugm/mouse.; procedure, shortened: as §3
[26] = organism: Mus musculus; assay: Percentage systemic effect to assess the degree of absorption was measured at 40 ugm/mouse.; procedure, shortened: as §3
[27] = organism: Mus musculus; assay: Percentage systemic effect to assess the degree of absorption was measured 75 ug/mouse; procedure, shortened: as §3
[28] = test system: Mus musculus; assay: Systemic Antiinflammatory activity was measured in the TPA induced mouse ear edema assay at 25 ug/mouse; procedure, shortened: as §1
[29] = organism: Mus musculus; assay: Skin thickness of mouse was measured at 75 ug/mouse
[30] = test system: Mus musculus; assay: Topical Antiinflammatory activity was measured in the TPA induced mouse ear edema assay at 25 ug/mouse.; procedure, shortened: as §2
[31] = test system: Mus musculus; assay: Systemic Antiinflammatory activity was measured in the TPA induced mouse ear edema assay at 2.5 ug/mouse; procedure, shortened: as §1
[32] = test system: Mus musculus; assay: Systemic Antiinflammatory activity was measured in the TPA induced mouse ear edema assay at 75 ug/mouse; procedure, shortened: as §1
[33] = test system: Mus musculus; assay: Topical Antiinflammatory activity was measured in the TPA induced mouse ear edema assay at 2.5 ug/mouse.; procedure, shortened: as §2
[34] = organism: Mus musculus; assay: Percentage systemic effect to assess the degree of absorption was measured 25 ug/mouse; procedure, shortened: as §3
[35] = organism: Mus musculus; assay: Atrophogenicity potency was observed in mouse at 75 ug/mouse.
[36] = test system: Mus musculus; assay: Topical Antiinflammatory activity was measured in the TPA induced mouse ear edema assay at 75 ug/mouse.; procedure, shortened: as §2
[37] = organism: Mus musculus; assay: Skin thickness of mouse was measured at 75 ug/mouse.
[38] = organism: Mus musculus; assay: Percentage systemic effect to assess the degree of absorption was measured at 75 ug/mouse; procedure, shortened: as §3
[39] = organism: Mus musculus; assay: Percentage systemic effect to assess the degree of absorption was measured at 2.5 ug/mouse; procedure, shortened: as §3

For `CCCC(=O)O[C@@H]1[C@H](O)[C@@]2(Br)C(CCC3=CC(=O)C=C[C@@]32C)[C@@H]2C[C@H](C)[C@](OC(=O)CC)(C(=O)COC(=O)CC)[C@@]12C` (stereo partly drawn), which Potency [1] is on record?
Its Potency is 0%.

And the Potency [2]?
Its Potency is 68%.

What does the source list for `CCC(=O)OCC(=O)[C@@]1(OC(=O)CC)[C@@H](C)C[C@H]2C3CCC4=CC(=O)C=C[C@]4(C)[C@@]3(Cl)[C@@H](O)[C@@H](OC(=O)CC)[C@@]21C` (stereo partly drawn)?
Systemic effect [3]: 4% and 5%; Potency [1]: 0%; Potency [4]: 0%; Potency [2]: 84%; Skin thickness [5]: 16.5; Potency [6]: 47%; Potency [7]: 0%; Potency [8]: 53%; Potency [9]: 71%; Systemic effect [10]: 5%; ED100 [11]: 400 µg; Systemic effect [12]: 0% and 6%; Potency [13]: 0.1%; Potency [14]: 0%

What does the source list for `CCC(=O)OCC(=O)[C@@]1(OC(=O)CC)[C@@H](C)C[C@H]2C3CCC4=CC(=O)C=C[C@]4(C)[C@@]3(Br)[C@@H](O)[C@@H](OC(=O)CC)[C@@]21C` (stereo partly drawn)?
Systemic effect [3]: 2%; Potency [1]: 0%; Potency [4]: 0%; Potency [2]: 96%; Potency [6]: 36%; Potency [7]: 0%; Potency [8]: 45%; Potency [9]: 70%; Systemic effect [10]: 6%; ED100 [11]: 325 µg; Systemic effect [12]: 2% and 0%; Potency [14]: 0%

With `CCC(=O)OCC(=O)[C@@]1(OC(=O)CC)[C@@H](C)C[C@H]2C3CCC4=CC(=O)C=C[C@]4(C)[C@@]3(Br)[C@@H](O)[C@@H](OC(=O)c3ccco3)[C@@]21C` (stereo partly drawn) as the molecule, how does the Potency [1] read?
Its Potency is 0%.

What about the Potency [2] of the same molecule?
The Potency was 69%.

How did the Potency [1] turn out when `CCC(=O)OCC(=O)[C@@]1(OC(=O)CC)[C@@H](C)C[C@H]2C3CCC4=CC(=O)C=C[C@]4(C)[C@@]3(Br)[C@@H](O)[C@@H](OC(=O)c3ccccc3)[C@@]21C` (stereo partly drawn) was run?
Its Potency is 0%.

What about the Potency [2] of the same molecule?
The Potency was 84%.

What does the source list for `CCC(=O)OCC(=O)[C@@]1(OC(=O)CC)[C@@H](C)C[C@H]2C3CCC4=CC(=O)C=C[C@]4(C)[C@@]3(Cl)[C@@H](O)[C@@H](O)[C@@]21C` (stereo partly drawn)?
Potency [15]: 15.7%; Potency [4]: 21%; Potency [8]: 81%; Potency [16]: 67%; Skin thickness [17]: 13.92; Systemic effect [18]: 4% and 2%; Systemic effect [10]: 5% and 14%; ED100 [11]: 160 µg; Potency [19]: 41%; Potency [20]: 5%; Potency [21]: 0%; Systemic effect [22]: 0% and 13%

Which Potency [1] does the source give for `CCC(=O)OCC(=O)[C@@]1(OC(=O)CC)[C@@H](C)C[C@H]2C3CCC4=CC(=O)C=C[C@]4(C)[C@@]3(Br)[C@@H](O)[C@@H](O)[C@@]21C` (stereo partly drawn) here?
Its Potency is 22%.

What about the Potency [4] of the same molecule?
The Potency was 17%.

And the Systemic effect [23]?
The Systemic effect was 7% and 12%.

And the Potency [2]?
Its Potency is 99%.

And the Potency [24]?
Its Potency is 16%.

And the Potency [6]?
Its Potency is 57%.

And the Potency [8]?
The Potency was 86%.

And the Potency [9]?
The Potency was 91%.

And the Systemic effect [10]?
The Systemic effect was 0% and 14%.

What about the Systemic effect [25] of the same molecule?
Its Systemic effect is 7% and 15%.

And the ED100 [11]?
Its ED100 is 325 µg.

And the Systemic effect [12]?
Its Systemic effect is 7% and 15%.

And the Potency [14]?
The Potency was 17%.

Which Potency [4] does the source give for `CCC(=O)OCC(=O)[C@@]1(OC(=O)CC)[C@@H](C)C[C@H]2C3CCC4=CC(=O)C=C[C@]4(C)[C@@]3(F)[C@@H](O)[C@@H](OC(=O)CC)[C@@]21C` (stereo partly drawn) here?
Its Potency is 0%.

What about the Potency [8] of the same molecule?
Its Potency is 69%.

What about the Potency [16] of the same molecule?
Its Potency is 50%.

What about the Systemic effect [18] of the same molecule?
The Systemic effect was 0%.

What about the Potency [9] of the same molecule?
The Potency was 77%.

What about the Systemic effect [10] of the same molecule?
Its Systemic effect is 4% and 0%.

What about the ED100 [11] of the same molecule?
Its ED100 is 400 µg.

And the Potency [19]?
Its Potency is 21%.

What about the Systemic effect [26] of the same molecule?
Its Systemic effect is 1% and 6%.

What about the Potency [20] of the same molecule?
The Potency was 0%.

And the Potency [21]?
The Potency was 0%.

And the Potency [14]?
The Potency was 0%.

For `CCC(=O)OCC(=O)[C@@]1(OC(=O)CC)[C@@H](C)C[C@H]2C3CCC4=CC(=O)C=C[C@]4(C)[C@@]3(Br)[C@@H](O)[C@@H](OC(=O)CC(C)C)[C@@]21C` (stereo partly drawn), which Potency [1] is on record?
The Potency was 0%.

What about the Potency [2] of the same molecule?
Its Potency is 54%.

`CCC(=O)OCC(=O)[C@@]1(OC(=O)CC)[C@@H](C)C[C@H]2C3CCC4=CC(=O)C=C[C@]4(C)[C@@]3(F)[C@@H](O)[C@@H](O)[C@@]21C` (stereo partly drawn) was tested. Which Potency [4] did it give?
Its Potency is 19%.

And the Potency [8]?
Its Potency is 82%.

And the Potency [16]?
Its Potency is 60%.

What about the Systemic effect [18] of the same molecule?
Its Systemic effect is 9% and 1%.

What about the Systemic effect [10] of the same molecule?
The Systemic effect was 21% and 30%.

And the ED100 [11]?
Its ED100 is 140 µg.

And the Potency [19]?
The Potency was 46%.

What about the Potency [20] of the same molecule?
Its Potency is 11%.

And the Potency [21]?
Its Potency is 7%.

What about the Systemic effect [22] of the same molecule?
The Systemic effect was 13% and 10%.

What does the source list for `CCC(=O)OCC(=O)[C@@]1(OC(=O)CC)[C@@H](C)C[C@H]2[C@@H]3CCC4=CC(=O)C=C[C@]4(C)[C@@]3(Cl)[C@@H](O)C[C@@]21C` [BECLOMETHASONE DIPROPIONATE]?
Systemic effect [27]: 67% and 36%; Potency [28]: 40%; Skin thickness [29]: 8.12; Potency [30]: 78%; ED100 [11]: 110 µg; Potency [31]: 12%; Potency [32]: 52%; Potency [33]: 60%; Systemic effect [34]: 52% and 32%; Potency [35]: 51%; Potency [36]: 93%

Which Potency [28] does the source give for `CCC(=O)OCC(=O)[C@@]1(OC(=O)CC)[C@@H](C)C[C@H]2[C@@H]3CCC4=CC(=O)C=C[C@]4(C)[C@@]3(F)[C@@H](O)C[C@@]21C` [BETAMETHASONE DIPROPIONATE] here?
Its Potency is 30%.

And the Skin thickness [37]?
The Skin thickness was 9.39.

And the Potency [30]?
The Potency was 76%.

And the ED100 [11]?
The ED100 was 110 µg.

And the Potency [31]?
Its Potency is 27%.

And the Potency [32]?
Its Potency is 72%.

What about the Potency [33] of the same molecule?
Its Potency is 59%.

And the Potency [35]?
Its Potency is 43%.

And the Systemic effect [38]?
Its Systemic effect is 87% and 37%.

And the Potency [36]?
The Potency was 93%.

What about the Systemic effect [39] of the same molecule?
The Systemic effect was 30% and 12%.

— ChEMBL document CHEMBL1124813, “Synthesis and antiinflammatory activity of novel 12 beta-substituted analogues of betamethasone” (1990)
